Test results taken from ChEMBL document CHEMBL4665752, “Synthesis and Antifungal Activity of Chromones and Benzoxepines from the Leaves of Ptaeroxylon obliquum” (2020).
Values after ≈ are worked out from the molar mass of the structure shown.

What was measured:
Type in all cases: functional
Candida albicans [1] = test: Antifungal activity against Candida albicans ATCC 10231 after 24 hrs by microdilution assay
Method in brief: (§1)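 Broth microdilution in triplicate; compounds in DMSO, serially diluted in sterile distilled water, final 25 to 0.2 μg/mL; fungi kept on Sabouraud dextrose agar, inocula diluted in Sabouraud dextrose broth. p-Iodonitrotetrazolium violet (0.2 mg/mL stock) added as growth indicator; incubation 35 °C, 100% relative humidity. MIC = lowest concentration inhibiting growth, read at 24 and 48 h. Amphotericin B positive, DMSO negative control.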

Candida albicans [2] = test: Antifungal activity against Candida albicans ATCC 10231 after 48 hrs by microdilution assay; method in brief: as §1
Cryptococcus neoformans [3] = test: Antifungal activity against Cryptococcus neoformans after 24 hrs by microdilution assay; method in brief: as §1
Cryptococcus neoformans [4] = test: Antifungal activity against Cryptococcus neoformans after 48 hrs by microdilution assay; method in brief: as §1

SMILES	MIC (Candida albicans [1]) [µM]	MIC (Candida albicans [2]) [µM]	MIC (Cryptococcus neoformans [3]) [µM]	MIC (Cryptococcus neoformans [4]) [µM]
C[C@@H]1[C@H](O)[C@@H](C)/C=C/C=C/C=C/C=C/C=C/C=C/C=C/[C@H](O[C@@H]2O[C@H](C)[C@@H](O)[C@H](N)[C@@H]2O)C[C@@H]2O[C@](O)(C[C@@H](O)C[C@@H](O)[C@H](O)CC[C@@H](O)C[C@@H](O)CC(=O)O[C@H]1C)C[C@H](O)[C@H]2C(=O)O [AMPHOTERICIN B]	0.42 (≈ 0.388 µg/mL)	0.84 (≈ 0.776 µg/mL)	0.42 (≈ 0.388 µg/mL)	0.42 (≈ 0.388 µg/mL)
Cc1cc(=O)c2c(O)c3c(cc2o1)OCC(CO)=CC3	11.4 (≈ 3.13 µg/mL)	11.4 (≈ 3.13 µg/mL)	5.7 (≈ 1.56 µg/mL)	5.7 (≈ 1.56 µg/mL)
CC(=O)OCC1=CCc2c(cc3oc(C)cc(=O)c3c2O)OC1	19.8 (≈ 6.26 µg/mL)	19.8 (≈ 6.26 µg/mL)	4.9 (≈ 1.55 µg/mL)	4.9 (≈ 1.55 µg/mL)
Cc1cc(=O)c2c(O)cc3c(c2o1)CC=C(CO)CO3	11.4 (≈ 3.13 µg/mL)	11.4 (≈ 3.13 µg/mL)	5.7 (≈ 1.56 µg/mL)	5.7 (≈ 1.56 µg/mL)
C=CCc1c2c(c(O)c(C(C)=O)c1OC)C=CC(C)(C)O2	86.7 (≈ 25 µg/mL)	86.7 (≈ 25 µg/mL)	21.7 (≈ 6.26 µg/mL)	43.3 (≈ 12.5 µg/mL)
C=CCc1c(O)cc(O)c2c(=O)cc(C)oc12	13.5 (≈ 3.14 µg/mL)	13.5 (≈ 3.14 µg/mL)	13.5 (≈ 3.14 µg/mL)	13.5 (≈ 3.14 µg/mL)
C=CCc1c2c(c(O)c3c(=O)cc(C)oc13)C=CC(C)(C)O2	41.9 (≈ 12.5 µg/mL)	83.8 (≈ 25 µg/mL)	10.5 (≈ 3.13 µg/mL)	10.5 (≈ 3.13 µg/mL)
CC(=O)OCC1=CCc2c(cc(O)c3c(=O)cc(C)oc23)OC1	9.9 (≈ 3.13 µg/mL)	9.9 (≈ 3.13 µg/mL)	9.9 (≈ 3.13 µg/mL)	9.9 (≈ 3.13 µg/mL)
Cc1cc(=O)c2c(O)cc(O)cc2o1 [NOREUGENIN]	16.3 (≈ 3.13 µg/mL)	16.3 (≈ 3.13 µg/mL)	16.3 (≈ 3.13 µg/mL)	16.3 (≈ 3.13 µg/mL)
COc1cc2c(c(OC)c1C(C)=O)CC=C(CO)CO2	11.2 (≈ 3.12 µg/mL)	22.5 (≈ 6.26 µg/mL)	11.2 (≈ 3.12 µg/mL)	11.2 (≈ 3.12 µg/mL)
